We go through 15 compounds from ChEMBL document CHEMBL2057112, “Enamino-oxindole HIV protease inhibitors” (Bioorg Med Chem Lett, 2012).

The Ki is a measure of affinity in units of concentration, obtained from inhibition or displacement. Usually IC50 stands for the concentration that gives 50% inhibition. A low value points to greater potency in that assay.

Test [1] can be described thus: Inhibition of Human immunodeficiency virus protease M9 mutant expressed in Escherichia coli using ArgGlu(EDANS)SerGlnAsnTyrProIleValGlnLys(DABCYL)Arg as substrate preincubated with compound for 0.5 to 1 min measured by fluorometric analysis at pH 6.5.
Test [2] is described as follows: Inhibition of wild type Human immunodeficiency virus protease expressed in Escherichia coli using ArgGlu(EDANS)SerGlnAsnTyrProIleValGlnLys(DABCYL)Arg as substrate preincubated with compound for 0.5 to 1 min measured by fluorometric analysis at pH 6.5.
In test [3] the test system is Human immunodeficiency virus 1. In words: Antiviral activity against Human immunodeficiency virus 1 HXB2 expressing wild type protease infected in human MT4 cells after 5 days by MTT assay. Particulars: Human immunodeficiency virus 1, HXB2, MT4, 120 h. It is filed as functional, organism-based.
The subject of test [4] is Human immunodeficiency virus 1. As to the kind of experiment: Antiviral activity against Human immunodeficiency virus 1 HXB2 expressing protease M10 mutant infected in human MT4 cells after 5 days by MTT assay. Particulars: Human immunodeficiency virus 1, HXB2, MT4, 120 h. It is filed as functional, organism-based. (In general: Tetrazolium dyes change colour on reduction, which living cells bring about.)

Test [5] concerns Human immunodeficiency virus 1. As to the kind of experiment: Antiviral activity against Human immunodeficiency virus 1 HXB2 expressing protease M8 mutant infected in human MT4 cells after 5 days by MTT assay. Particulars: Human immunodeficiency virus 1, HXB2, MT4, 120 h. It is filed as functional, organism-based.
The nature of test [6]: Inhibition of Human immunodeficiency virus protease M8 mutant expressed in Escherichia coli using ArgGlu(EDANS)SerGlnAsnTyrProIleValGlnLys(DABCYL)Arg as substrate preincubated with compound for 0.5 to 1 min measured by fluorometric analysis at pH 6.5.
A short description of test [7]: Inhibition of Human immunodeficiency virus protease M10 mutant expressed in Escherichia coli using ArgGlu(EDANS)SerGlnAsnTyrProIleValGlnLys(DABCYL)Arg as substrate preincubated with compound for 0.5 to 1 min measured by fluorometric analysis at pH 6.5.
The test system of test [8] is Human immunodeficiency virus 1. As to the kind of experiment: Antiviral activity against Human immunodeficiency virus 1 HXB2 expressing protease M9 mutant infected in human MT4 cells after 5 days by MTT assay. It is filed as functional, organism-based. Particulars: Human immunodeficiency virus 1, HXB2, MT4, 120 h.
In test [9] the test system is Human immunodeficiency virus 1. In words: Antiviral activity against Human immunodeficiency virus 1 HXB2 expressing protease M3 mutant infected in human MT4 cells after 5 days by MTT assay. It is filed as functional, organism-based. The settings on record: Human immunodeficiency virus 1, HXB2, MT4, 120 h. Summed up: (§1)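 MT-4 cells (AIDS Research and Reference Reagent Program) exposed to 50% tissue culture infective doses (TCID₅₀) of virus with various concentrations of test compound for 5 days. MTT solution then added and absorbance measured. Mutant strains carry 10–17 resistance mutations with phenotypic resistance to marketed PIs; all include I84V except M7. IC₅₀ reported.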

Test [10] deals with Human immunodeficiency virus 1. In words: Antiviral activity against Human immunodeficiency virus 1 HXB2 expressing protease M7 mutant infected in human MT4 cells after 5 days by MTT assay. It is filed as functional, organism-based. The settings on record: Human immunodeficiency virus 1, HXB2, MT4, 120 h. The essentials:
as §1

Test [11] deals with Human immunodeficiency virus 1. As to the kind of experiment: Antiviral activity against Human immunodeficiency virus 1 HXB2 expressing protease M6 mutant infected in human MT4 cells after 5 days by MTT assay. The settings on record: Human immunodeficiency virus 1, HXB2, MT4, 120 h. It is filed as functional, organism-based. The essentials: as §1
Test [12] relates to Human immunodeficiency virus 1. As to the kind of experiment: Antiviral activity against Human immunodeficiency virus 1 HXB2 expressing protease M4 mutant infected in human MT4 cells after 5 days by MTT assay. It is filed as functional, organism-based. The settings on record: Human immunodeficiency virus 1, HXB2, MT4, 120 h. The essentials: as §1
Test [13] has as its system Human immunodeficiency virus 1. As to the kind of experiment: Antiviral activity against Human immunodeficiency virus 1 HXB2 expressing protease M5 mutant infected in human MT4 cells after 5 days by MTT assay. It is filed as functional, organism-based. Particulars: Human immunodeficiency virus 1, HXB2, MT4, 120 h. The essentials: as §1

Bounds are passed on as bounds.

In the case of `CC(C)CN(C[C@@H](O)[C@H](Cc1ccccc1)NC(=O)O[C@H]1CO[C@H]2OCC[C@H]21)S(=O)(=O)c1ccc2c(c1)CC(=O)N2`, the Ki is 0.00095 µM in [1], less than 0.0001 µM in test [2], 0.00053 µM in test [6] and 0.014 µM in test [7]. Further, the IC50 in test [3] amounted to 0.082 µM; in [4], 0.93 µM; in test [5], 0.15 µM; in [8], 0.11 µM.

In the case of `CC(C)CN(C[C@@H](O)[C@H](Cc1ccccc1)NC(=O)O[C@H]1CO[C@H]2OCC[C@H]21)S(=O)(=O)c1ccc2c(c1)C(=CNc1ccccc1)C(=O)N2`, the Ki in test [1] was 0.0012 µM; in test [2], less than 0.0001 µM; in test [6] it was 0.00046 µM; in [7], 0.013 µM. For the same compound, the IC50 in test [3] was 0.013 µM; in test [4], more than 0.4 µM; in test [5], 0.11 µM; in test [8] it was 0.1 µM.

`CC(C)CN(C[C@@H](O)[C@H](Cc1ccccc1)NC(=O)O[C@H]1CO[C@H]2OCC[C@H]21)S(=O)(=O)c1ccc2c(c1)C(=CNC(C)(C)C)C(=O)N2` (mixture of isomers): the Ki in [1] is 0.00072 µM; in test [2], less than 0.0001 µM; in [6], 0.00035 µM; in test [7], 0.014 µM. Moreover, the half-maximal inhibitory concentration (IC50) in [3] was found to be 0.009 µM; in test [4], 0.2 µM; in [5], 0.035 µM; in [8], 0.025 µM.

For `CNC=C1C(=O)Nc2ccc(S(=O)(=O)N(CC(C)C)C[C@@H](O)[C@H](Cc3ccccc3)NC(=O)O[C@H]3CO[C@H]4OCC[C@H]43)cc21` (mixture of isomers), the IC50 came out at 0.051 µM in [9], 0.06 µM in test [3], 0.093 µM in test [4] and 0.05 µM in test [8]. In addition, the Ki is less than 0.0003 µM in test [1], less than 0.0001 µM in test [2], 0.00011 µM in test [6] and less than 0.001 µM in test [7].

With `CC(N)=C1C(=O)Nc2ccc(S(=O)(=O)N(CC(C)C)C[C@@H](O)[C@H](Cc3ccccc3)NC(=O)O[C@H]3CO[C@H]4OCC[C@H]43)cc21` (mixture of isomers), the IC50 in [9] came out at 0.07 µM; in test [10] it was 0.03 µM; in test [11], 0.065 µM; in [12], 0.07 µM; in test [3], 0.064 µM; in [4], 0.06 µM. Also, the IC50 was found to be 0.07 µM in [5], 0.075 µM in test [13] and 0.06 µM in [8]. The values for the Ki in test [1], in test [2] and in [7] were less than 0.0003 µM, less than 0.0001 µM and less than 0.001 µM, respectively.

Consider `CCCNC=C1C(=O)Nc2ccc(S(=O)(=O)N(CC(C)C)C[C@@H](O)[C@H](Cc3ccccc3)NC(=O)O[C@H]3CO[C@H]4OCC[C@H]43)cc21` (mixture of isomers), for which the IC50 in test [9] came to 0.04 µM; in test [3], 0.03 µM; in test [4] it was 0.12 µM; in [8] it was 0.04 µM. Also, the Ki in test [1] is less than 0.0003 µM; in [2] it was 0.00012 µM; in test [6] it was less than 0.0001 µM; in test [7] it was less than 0.001 µM.

As for `CC(C)CN(C[C@@H](O)[C@H](Cc1ccccc1)NC(=O)O[C@H]1CO[C@H]2OCC[C@H]21)S(=O)(=O)c1ccc2c(c1)C(=CNC(C)C)C(=O)N2` (mixture of isomers), the inhibitory constant (Ki) in test [1] was less than 0.0003 µM; in test [2], less than 0.0001 µM; in test [6], 0.00011 µM; in test [7], less than 0.001 µM. The IC50 in [3] worked out at 0.015 µM; in [4] it was 0.06 µM; in test [5], 0.03 µM; in [8], 0.019 µM.

As for `CC(C)CN(C[C@@H](O)[C@H](Cc1ccccc1)NC(=O)O[C@H]1CO[C@H]2OCC[C@H]21)S(=O)(=O)c1ccc2c(c1)C(=CNC1CC1)C(=O)N2` (mixture of isomers), the Ki in test [1] is less than 0.0003 µM; in test [2], less than 0.0001 µM; in test [6], 0.00012 µM; in [7], 0.0021 µM. Further, the IC50 in test [3] was found to be 0.024 µM; in test [4], 0.3 µM; in [5], 0.032 µM; in [8], 0.025 µM.

As to `CC(C)CN(C[C@@H](O)[C@H](Cc1ccccc1)NC(=O)O[C@H]1CO[C@H]2OCC[C@H]21)S(=O)(=O)c1ccc2c(c1)C(=CNCCNc1ccccc1)C(=O)N2` (mixture of isomers), the Ki was less than 0.0003 µM in test [1], less than 0.0001 µM in test [2], 0.00039 µM in [6] and 0.003 µM in test [7]. Further, the IC50 in [3] was more than 0.08 µM; in test [4], 0.12 µM; in test [5], 0.16 µM; in [8], 0.08 µM.

For `COCCNC=C1C(=O)Nc2ccc(S(=O)(=O)N(CC(C)C)C[C@@H](O)[C@H](Cc3ccccc3)NC(=O)O[C@H]3CO[C@H]4OCC[C@H]43)cc21` (mixture of isomers), the Ki is less than 0.0003 µM in test [1], 0.00011 µM in test [2], less than 0.0001 µM in [6] and 0.0012 µM in test [7]. Further, the IC50 was 0.07 µM in [3], 0.048 µM in test [4] and 0.042 µM in test [8].

Regarding `CC(C)CN(C[C@@H](O)[C@H](Cc1ccccc1)NC(=O)O[C@H]1CO[C@H]2OCC[C@H]21)S(=O)(=O)c1ccc2c(c1)C(=CNCCc1ccccc1)C(=O)N2` (mixture of isomers), the Ki in [1] is less than 0.0003 µM; in test [2], less than 0.0001 µM; in test [6] it was 0.00017 µM; in test [7] it was 0.0013 µM. Moreover, the IC50 turned out to be 0.022 µM in test [3], 0.11 µM in test [4], 0.061 µM in [5] and 0.028 µM in test [8].

For the compound `CC(C)CN(C[C@@H](O)[C@H](Cc1ccccc1)NC(=O)O[C@H]1CO[C@H]2OCC[C@H]21)S(=O)(=O)c1ccc2c(c1)C(=CNCc1ccc3ccccc3n1)C(=O)N2` (mixture of isomers), the IC50 in test [9] is 0.021 µM; in test [11] it was 0.025 µM; in test [12] it was 0.04 µM; in [3] it was 0.035 µM; in [4], 0.027 µM; in test [5], 0.034 µM. The same compound came in with an IC50 in test [8] of 0.023 µM. Also, the Ki in [1] is less than 0.0003 µM; in test [2] it was 0.0001 µM; in test [6], less than 0.0001 µM; in [7] it was less than 0.001 µM.

As to `CC(C)CN(C[C@@H](O)[C@H](Cc1ccccc1)NC(=O)O[C@H]1CO[C@H]2OCC[C@H]21)S(=O)(=O)c1ccc2c(c1)C(=CNCc1ccccc1)C(=O)N2` (mixture of isomers), the half-maximal inhibitory concentration (IC50) came to 0.013 µM in test [9]; 0.0041 µM in test [10]; 0.018 µM in test [11]; 0.02 µM in test [12]; 0.014 µM in test [3]; 0.03 µM in test [4]. The half-maximal inhibitory concentration (IC50) in test [5] worked out at 0.035 µM; in test [13] it was 0.02 µM. Besides, the Ki is less than 0.0003 µM in test [1], less than 0.0001 µM in [2] and less than 0.001 µM in [7].

Turning to `CC(C)CN(C[C@@H](O)[C@H](Cc1ccccc1)NC(=O)O[C@H]1CO[C@H]2OCC[C@H]21)S(=O)(=O)c1ccc2c(c1)C(=CNCC1CCCCC1)C(=O)N2` (mixture of isomers), the half-maximal inhibitory concentration (IC50) worked out at 0.021 µM in test [9]; 0.025 µM in test [11]; 0.03 µM in test [12]; 0.0097 µM in [3]; 0.04 µM in [4]; 0.027 µM in test [5]. Besides, the IC50 in [13] was 0.018 µM; in test [8] it was 0.009 µM. Also, the Ki in test [1] is less than 0.0003 µM; in test [2], less than 0.0001 µM; in test [6] it was 0.00016 µM; in test [7], less than 0.001 µM.

For the compound `CC(C)CN(C[C@@H](O)[C@H](Cc1ccccc1)NC(=O)O[C@H]1CO[C@H]2OCC[C@H]21)S(=O)(=O)c1ccc2c(c1)C(=CNCCC(C)(C)C)C(=O)N2` (mixture of isomers), the 50% inhibitory concentration (IC50) in test [9] came to 0.019 µM; in test [10], 0.0032 µM; in test [11], 0.024 µM; in test [12], 0.025 µM; in test [3], 0.011 µM; in [4], 0.032 µM. Also, the IC50 in test [5] was 0.023 µM; in test [13], 0.017 µM. The Ki is less than 0.0003 µM in test [1], less than 0.0001 µM in test [2] and less than 0.001 µM in test [7].
